Test results reported in ChEMBL document CHEMBL4330179, “De Novo Discovery of Nonstandard Macrocyclic Peptides as Noncompetitive Inhibitors of the Zika Virus NS2B-NS3 Protease” (ACS Med Chem Lett, 2019).
Active and inactive are the calls of the source. Positions of bridges follow the written chain, without caps; N, C: chain ends. Non-standard residues stand in square brackets, D forms with d. Residues, ends and D or L forms follow the SMILES beside them. NMeY = CN[C@@H](Cc1ccc(O)cc1)C(=O)O; NMeF = CN[C@@H](Cc1ccccc1)C(=O)O; NMeS = CN[C@@H](CO)C(=O)O; Sar = CNCC(=O)O

Legend:
Nonstructural protein 3 [1] = target: T1, Nonstructural protein 3 (Zika virus, UniProt A0A024AXB9); assay: Non-competitive inhibition of C-terminal His6-tagged linked Zika virus NS2B-NS3 protease domain expressed in Escherichia coli Bl21(DE3) using Bz-Nle-Lys-Lys-Arg-AMC as substrate after 30 mins by Cornish-Bowden plot analysis
T1 sequence (A0A024AXB9 whole entry, the tested form may be a part): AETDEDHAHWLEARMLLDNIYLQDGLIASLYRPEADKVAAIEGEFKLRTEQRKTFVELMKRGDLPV
Summary of the method: (§1)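 Fluorogenic substrate Bz-Nle-Lys-Lys-Arg-AMC against linked gZiPro, run at four substrate concentrations across a range of inhibitor concentrations. Ki comes from nonlinear least-squares fits to a noncompetitive inhibition model, and the mode is checked on Cornish–Bowden plots.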

Nonstructural protein 3 [2] = target: T1, Nonstructural protein 3; assay: Inhibition of C-terminal His6-tagged linked Zika virus NS2B-NS3 protease domain expressed in Escherichia coli Bl21(DE3) using Bz-Nle-Lys-Lys-Arg-AMC as substrate after 30 mins by fluorophotometric method; summary of the method: as §1
Nonstructural protein 3 [3] = target: T1, Nonstructural protein 3; assay: Binding affinity to C-terminal His6-tagged linked Zika virus NS2B-NS3 protease domain by SPR analysis
Summary of the method: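 Dissociation constants measured by surface plasmon resonance, with the linked Zika NS2B-NS3 protease (gZiPro) immobilized on the chip.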

Nonstructural protein 3 [4] = target: T1, Nonstructural protein 3; assay: Inhibition of C-terminal His6-tagged unlinked Zika virus NS2B-NS3 protease domain expressed in Escherichia coli Bl21(DE3) using Bz-Nle-Lys-Lys-Arg-AMC as substrate after 30 mins by fluorophotometric method
Summary of the method: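 Unlinked Zika NS2B-NS3 protease at 0.5 nM with Bz-Nle-Lys-Lys-Arg-AMC substrate.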

Genome polyprotein [5] = target: Genome polyprotein (dengue virus type 2, UniProt P29990); assay: Inhibition of C-terminal His6-tagged linked Dengue virus serotype 2 NS2B-NS3 protease domain expressed in Escherichia coli Bl21(DE3) preincubated for 15 mins followed by Abz-Nle-Lys-Arg-Arg-Ser-3-(NO2)Tyr substrate addition and measured for 15 mins by fluorescence method
Sequence of Genome polyprotein (dengue virus type 2, UniProt P29990) (P29990 1346-1475 limits assumed): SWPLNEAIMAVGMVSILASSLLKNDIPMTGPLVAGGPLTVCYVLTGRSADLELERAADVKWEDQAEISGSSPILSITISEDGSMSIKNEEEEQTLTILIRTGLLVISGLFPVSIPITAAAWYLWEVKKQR
Sequence of Genome polyprotein (dengue virus type 2, UniProt P29990) (P29990 1476-2093 limits assumed): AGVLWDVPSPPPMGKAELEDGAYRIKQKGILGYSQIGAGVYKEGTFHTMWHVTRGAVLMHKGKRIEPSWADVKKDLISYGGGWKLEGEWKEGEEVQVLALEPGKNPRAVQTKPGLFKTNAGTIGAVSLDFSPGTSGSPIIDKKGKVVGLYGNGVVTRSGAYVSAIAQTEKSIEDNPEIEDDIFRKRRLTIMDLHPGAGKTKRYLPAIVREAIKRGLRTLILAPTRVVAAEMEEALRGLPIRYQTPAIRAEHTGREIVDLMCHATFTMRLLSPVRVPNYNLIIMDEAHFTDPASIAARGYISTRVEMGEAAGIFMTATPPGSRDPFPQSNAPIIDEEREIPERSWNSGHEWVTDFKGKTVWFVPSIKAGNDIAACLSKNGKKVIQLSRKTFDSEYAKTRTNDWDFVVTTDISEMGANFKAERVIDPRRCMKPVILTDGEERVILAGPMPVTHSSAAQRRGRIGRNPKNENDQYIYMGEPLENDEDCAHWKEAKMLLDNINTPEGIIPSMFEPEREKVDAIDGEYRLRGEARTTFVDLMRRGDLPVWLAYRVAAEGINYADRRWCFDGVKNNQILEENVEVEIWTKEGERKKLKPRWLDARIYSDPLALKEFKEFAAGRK
Summary of the method: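 DENV-2 NS2B-NS3 protease used at 100 nM against the FRET substrate Abz-Nle-Lys-Arg-Arg-Ser-3-(NO2)Tyr. IC50 values were calculated for a substrate concentration of 50 μM.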

Genome polyprotein [6] = target: Genome polyprotein (West Nile virus, UniProt P06935); assay: Inhibition of C-terminal His6-tagged linked West Nile virus NS2B-NS3 protease domain expressed in Escherichia coli Bl21(DE3) preincubated for 15 mins followed by AbzGly-Leu-Lys-Arg-Gly-Gly-3-(NO2)Tyr substrate addition and measured for 15 mins by fluorescence method
Sequence of Genome polyprotein (West Nile virus, UniProt P06935) (P06935 1371-1501 limits assumed): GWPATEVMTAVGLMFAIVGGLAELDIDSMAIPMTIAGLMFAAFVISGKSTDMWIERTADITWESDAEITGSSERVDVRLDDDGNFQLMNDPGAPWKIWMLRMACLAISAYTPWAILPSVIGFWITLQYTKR
Sequence of Genome polyprotein (West Nile virus, UniProt P06935) (P06935 1502-2120 limits assumed): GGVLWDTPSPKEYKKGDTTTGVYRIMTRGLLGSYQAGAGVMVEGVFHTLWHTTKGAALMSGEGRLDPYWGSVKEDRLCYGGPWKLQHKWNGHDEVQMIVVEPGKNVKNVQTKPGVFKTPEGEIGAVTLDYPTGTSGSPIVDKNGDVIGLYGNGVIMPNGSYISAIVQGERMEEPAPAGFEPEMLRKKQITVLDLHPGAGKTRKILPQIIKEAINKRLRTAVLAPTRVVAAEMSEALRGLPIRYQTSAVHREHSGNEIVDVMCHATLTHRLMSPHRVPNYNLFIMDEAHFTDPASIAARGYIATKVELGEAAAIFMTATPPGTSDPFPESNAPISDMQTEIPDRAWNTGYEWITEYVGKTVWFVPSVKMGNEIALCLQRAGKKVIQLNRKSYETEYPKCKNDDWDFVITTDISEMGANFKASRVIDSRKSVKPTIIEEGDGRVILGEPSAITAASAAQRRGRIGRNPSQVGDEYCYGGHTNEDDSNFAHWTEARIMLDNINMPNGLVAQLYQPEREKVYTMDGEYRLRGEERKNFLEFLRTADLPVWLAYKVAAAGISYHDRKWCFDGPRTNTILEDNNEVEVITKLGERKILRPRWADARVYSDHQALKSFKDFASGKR
Summary of the method: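 West Nile virus NS2B-NS3 protease at 150 nM with internally quenched substrate Abz-Gly-Leu-Lys-Arg-Gly-Gly-3-(NO2)Tyr. IC50 is calculated for 50 μM substrate.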

[7] = target: T2, Nonstructural protein 3 (Zika virus) (UniProt A0A024AXB9); assay: Competitive inhibition of C-terminal His6-tagged linked Zika virus NS2B-NS3 protease domain expressed in Escherichia coli Bl21(DE3) using Bz-Nle-Lys-Lys-Arg-AMC as substrate after 30 mins by Cornish-Bowden plot analysis
T2 sequence (A0A024AXB9 as listed by the source): as the sequence (A0A024AXB9 whole entry, the tested form may be a part) above

[8] = target: Prothrombin (Homo sapiens) (UniProt P00734); assay: Inhibition of thrombin (unknown origin) at 25 uM using Boc-Val-Pro-Arg-AMC as substrate preincubated for 15 mins followed by substrate addition and measured for 10 mins by fluorescence assay
Summary of the method: (§2)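 Serine protease counter-screens (thrombin, trypsin), tested up to a highest concentration of 25 or 50 μM.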

Trypsin (Homo sapiens) = Trypsin (Homo sapiens) (UniProt P07477+P07478+P35030); assay: Inhibition of trypsin (unknown origin) at 25 uM using Boc-Val-Pro-Arg-AMC as substrate preincubated for 15 mins followed by substrate addition and measured for 10 mins by fluorescence assay; type: protein assay; summary of the method: as §2
[9] = Selectivity index, ratio of IC50 for C-terminal His6-tagged linked Dengue virus serotype 2 NS2B-NS3 protease domain expressed in Escherichia coli Bl21(DE3) to Ki for non-competitive inhibition of C-terminal His6-tagged linked Zika virus NS2B-NS3 protease domain expressed in Escherichia coli Bl21(DE3)
[10] = Selectivity index, ratio of IC50 for C-terminal His6-tagged linked West Nile virus NS2B-NS3 protease domain expressed in Escherichia coli Bl21(DE3) to Ki for non-competitive inhibition of C-terminal His6-tagged linked Zika virus NS2B-NS3 protease domain expressed in Escherichia coli Bl21(DE3)
Huh-7 = assay: Cytotoxicity against human HuH7 cells assessed as reduction in cell viability up to 12.5 uM after 24 to 48 hrs by CellTiter-Blue assay; type: cell-based
Summary of the method: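 Huh-7 cells exposed to compounds for 24 h and 48 h. Metabolic activity is read as % reduction relative to nontreated cells, with 80% viability used as the cutoff.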

[11] = target: T2, Nonstructural protein 3 (Zika virus); assay: Inhibition of C-terminal His6-tagged unlinked Zika virus NS2B-NS3 protease domain expressed in Escherichia coli Bl21(DE3) at 200 to 400 nM using Bz-Nle-Lys-Lys-Arg-AMC as substrate after 30 mins in presence of cn-716 by fluorophotometric method

Structure (SMILES) | Ki (Nonstructural protein 3 [1]) [nM] | IC50 (Nonstructural protein 3 [2]) [µM] | Kd (Nonstructural protein 3 [3]) [nM] | IC50 (Nonstructural protein 3 [4]) [nM] | IC50 (Genome polyprotein [5]) [µM] | IC50 (Genome polyprotein [6]) [µM] | inhibition [7] | inhibition [8] | inhibition (Trypsin (Homo sapiens)) | Selectivity Index [9] | Selectivity Index [10] | Activity (Huh-7) | inhibition [11]
CC[C@H](C)[C@@H]1NC(=O)CN(C)C(=O)[C@H](Cc2ccc(O)cc2)NC(=O)CSC[C@@H](C(N)=O)NC(=O)[C@@H]2CCCN2C(=O)[C@H]([C@@H](C)CC)NC(=O)[C@H](Cc2ccc(OC)cc2)N(C)C(=O)[C@H](Cc2ccc(OC)cc2)N(C)C(=O)[C@H](CC(N)=O)NC(=O)[C@H](Cc2ccc(O)cc2)NC(=O)[C@H](CCCCN)NC(=O)[C@H](C)NC1=O ({CH2CO}-Y[Sar]IAKYN[NMeY](Me)[NMeY](Me)IPC-NH2; thioether N-12) | 20400 | 16.5 | 9 | 4600 | ≥ 20 | ≥ 20 | inactive |  |  |  |  |  | 
CC(C)C[C@@H]1NC(=O)[C@H]([C@@H](C)O)NC(=O)[C@H](Cc2ccc(O)cc2)NC(=O)CSC[C@@H](C(N)=O)NC(=O)[C@H](Cc2ccccc2)NC(=O)[C@H](Cc2ccccc2)NC(=O)[C@H]([C@@H](C)O)NC(=O)CN(C)C(=O)[C@H](CC(N)=O)NC(=O)[C@H](Cc2cnc[nH]2)NC(=O)[C@H](Cc2ccccc2)NC(=O)[C@@H]2CCCN2C1=O ({CH2CO}-YTLPFHN[Sar]TFFC-NH2; thioether N-12) | > 100000 |  | 5 | ≥ 50000 | > 20 | > 20 | inactive |  |  |  |  |  | 
CC[C@H](C)[C@@H]1NC(=O)[C@H](CC(N)=O)NC(=O)[C@H](C(C)C)NC(=O)[C@H](CC(C)C)NC(=O)[C@H]([C@@H](C)O)NC(=O)[C@H](CC(N)=O)NC(=O)[C@H](Cc2ccc(OC)cc2)N(C)C(=O)[C@H]([C@@H](C)CC)NC(=O)[C@H](CCCCN)NC(=O)[C@H](Cc2c[nH]c3ccccc23)NC(=O)[C@H](Cc2ccc(O)cc2)NC(=O)CSC[C@@H](C(N)=O)NC1=O ({CH2CO}-YWKI[NMeY](Me)NTLVNIC-NH2; thioether N-12) | 800 | 1.32 | 20 | 1500 | > 10 | > 10 | inactive | inactive | inactive | 4 | 9 | Non-Toxic | 
COc1ccc(C[C@H]2C(=O)N[C@@H](CCCCN)C(=O)N(C)[C@@H](Cc3ccccc3)C(=O)N[C@@H](CCCCN)C(=O)N(C)[C@@H](CO)C(=O)N(C)[C@@H](Cc3ccc(OC)cc3)C(=O)N[C@@H](CCCCN)C(=O)N(C)[C@@H](Cc3ccc(OC)cc3)C(=O)N(C)[C@@H](Cc3ccc(OC)cc3)C(=O)N[C@@H](CCCCN)C(=O)N[C@H](C(N)=O)CSCC(=O)N[C@@H](Cc3ccc(O)cc3)C(=O)N2C)cc1 ({CH2CO}-Y[NMeY](Me)K[NMeF]K[NMeS][NMeY](Me)K[NMeY](Me)[NMeY](Me)KC-NH2; thioether N-12) | 440 | 0.62 | 9 | 250 | 1.7 | 3.9 | inactive | inactive | inactive | > 10 | > 10 | Non-Toxic | Active
COc1ccc(C[C@H]2C(=O)N[C@@H](Cc3ccccc3)C(=O)N[C@H](C(N)=O)CSCC(=O)N[C@@H](Cc3ccc(O)cc3)C(=O)N[C@@H]([C@@H](C)O)C(=O)N[C@@H](CC(N)=O)C(=O)N[C@@H](Cc3ccccc3)C(=O)N[C@@H](Cc3ccc(O)cc3)C(=O)N[C@@H](CC(C)C)C(=O)N[C@@H](Cc3ccc(O)cc3)C(=O)N3CCC[C@H]3C(=O)N[C@@H](Cc3ccc(O)cc3)C(=O)N2C)cc1 ({CH2CO}-YTNFYLYPY[NMeY](Me)FC-NH2; thioether N-12) | 2000 | 3.3 | 8 | 2200 | > 20 | > 20 | inactive |  |  | > 10 | > 10 |  | 
CC[C@H](C)[C@@H]1NC(=O)[C@H](C)NC(=O)[C@@H](Cc2ccc(O)cc2)NC(=O)CSC[C@@H](C(N)=O)NC(=O)[C@H](CC(N)=O)NC(=O)[C@H](CC(C)C)N(C)C(=O)[C@H](Cc2ccc(O)cc2)NC(=O)[C@H](CCCCN)NC(=O)[C@H](CC(N)=O)NC(=O)[C@H](Cc2ccc(O)cc2)NC(=O)[C@H](Cc2ccc(OC)cc2)N(C)C(=O)[C@H]([C@@H](C)CC)NC1=O | 3500 | 7.1 | 168 | 3200 | > 20 | > 20 | inactive |  |  |  |  |  | 
